Experimental data as given in ChEMBL document CHEMBL3414437, “Synthesis of CDDO-amino acid-nitric oxide donor trihybrids as potential antitumor agents against both drug-sensitive and drug-resistant colon cancer” (J Med Chem, 2015).
Calls of active or inactive are those of the source. The calls are words filed in the database; no cut-off is given here.

How the values were obtained:
HCT-8 [1] = experiment: Induction of nitric oxide release in 5-FU resistant human HCT8 cells at 150 uM incubated for 150 mins after 150 mins of pre-treatment with 0.75 uM to 192 uM pepT1 substrate Gly-Sar by Griess assay; type: functional, cell-based
In short: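 Cells pretreated with Gly-Sar (0.75–192 µM, nine levels) for 150 min, then given compound at 150 µM for 150 min. Intracellular nitrite in lysates measured with Griess reagent (10 min, 37 °C, 540 nm) against a sodium nitrite standard curve. Mean ± SD of three experiments.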

HCT-8 [2] = experiment: Induction of apoptosis in human HCT8 cells incubated for 24 hrs by FITC-Annexin-V and propidium iodide staining based flow cytometry; type: functional, cell-based
HCT-8 [3] = experiment: Inhibition of HIF-1alpha protein expression in human HCT8 cells at 0.25 to 1 uM incubated for 24 hrs by Western blotting method; type: functional, cell-based
In short: (§1)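 Cells (1 x 10^6) grown 24 h in 6 cm dishes, then exposed in duplicate for 24 h to 0.25, 0.5 or 1 µM compound, with or without PTIO. Lysates (20 µg/lane) were run on 7.5% SDS-PAGE, blotted to PVDF and blocked in 5% milk. HRP secondaries with ECL detection; bands quantified by densitometry against β-actin or GAPDH. Three separate experiments, mean ± SD.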

HCT-8 [4] = experiment: Inhibition of HIF-1alpha protein expression in FU-resistant human HCT8 cells at 0.25 to 1 uM incubated for 24 hrs by Western blotting method; type: functional, cell-based; in short: as §1
[5] = target: Signal transducer and activator of transcription 3 (Homo sapiens) (UniProt P40763); experiment: Inhibition of STAT3 protein phosphorylation in FU-resistant human HCT8 cells at 0.25 to 1 uM incubated for 24 hrs by Western blotting method; type: cell-based; conditions: HCT-8; in short: as §1
Sequence of Signal transducer and activator of transcription 3 (Homo sapiens) (P40763 whole entry): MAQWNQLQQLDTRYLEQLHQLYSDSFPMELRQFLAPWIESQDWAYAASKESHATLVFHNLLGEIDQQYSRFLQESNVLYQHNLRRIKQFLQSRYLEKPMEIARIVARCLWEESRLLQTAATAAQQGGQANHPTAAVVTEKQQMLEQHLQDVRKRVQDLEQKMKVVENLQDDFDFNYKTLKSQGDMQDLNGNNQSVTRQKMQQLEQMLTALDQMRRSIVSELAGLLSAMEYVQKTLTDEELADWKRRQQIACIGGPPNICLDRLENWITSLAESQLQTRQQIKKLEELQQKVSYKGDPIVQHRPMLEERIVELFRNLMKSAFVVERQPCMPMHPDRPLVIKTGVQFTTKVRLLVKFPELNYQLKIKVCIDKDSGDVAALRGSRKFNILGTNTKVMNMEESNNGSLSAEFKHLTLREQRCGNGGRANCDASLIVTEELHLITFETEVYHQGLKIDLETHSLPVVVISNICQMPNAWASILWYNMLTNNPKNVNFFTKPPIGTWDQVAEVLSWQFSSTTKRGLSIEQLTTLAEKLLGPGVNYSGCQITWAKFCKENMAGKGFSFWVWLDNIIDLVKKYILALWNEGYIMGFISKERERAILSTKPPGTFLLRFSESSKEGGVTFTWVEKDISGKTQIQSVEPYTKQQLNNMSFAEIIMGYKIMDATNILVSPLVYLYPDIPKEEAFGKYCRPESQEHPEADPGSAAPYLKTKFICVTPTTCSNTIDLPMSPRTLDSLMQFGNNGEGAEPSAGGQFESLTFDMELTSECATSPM

[6] = target: RAC-alpha serine/threonine-protein kinase (Homo sapiens) (UniProt P31749); experiment: Inhibition of AKT protein phosphorylation in human HCT8 cells at 0.25 to 1 uM incubated for 24 hrs by Western blotting method; type: cell-based; conditions: HCT-8; in short: as §1
Sequence of RAC-alpha serine/threonine-protein kinase (Homo sapiens) (P31749 whole entry): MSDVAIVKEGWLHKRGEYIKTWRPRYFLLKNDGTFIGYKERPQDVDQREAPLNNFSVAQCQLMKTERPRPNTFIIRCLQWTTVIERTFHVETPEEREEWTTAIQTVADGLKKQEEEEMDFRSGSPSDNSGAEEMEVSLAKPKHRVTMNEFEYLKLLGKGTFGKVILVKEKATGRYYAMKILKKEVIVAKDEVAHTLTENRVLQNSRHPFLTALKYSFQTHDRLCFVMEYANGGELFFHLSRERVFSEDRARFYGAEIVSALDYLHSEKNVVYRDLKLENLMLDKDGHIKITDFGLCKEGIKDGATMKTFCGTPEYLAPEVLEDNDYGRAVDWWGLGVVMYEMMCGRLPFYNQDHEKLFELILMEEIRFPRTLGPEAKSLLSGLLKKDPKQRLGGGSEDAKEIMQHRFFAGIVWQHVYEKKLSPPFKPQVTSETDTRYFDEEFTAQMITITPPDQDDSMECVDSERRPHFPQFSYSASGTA

HCT-8 [7] = experiment: Inhibition of ERK protein phosphorylation in FU-resistant human HCT8 cells at 0.25 to 1 uM incubated for 24 hrs by Western blotting method; type: cell-based; in short: as §1
HCT-8 [8] = experiment: Inhibition of P-gp protein expression in FU-resistant human HCT8 cells at 0.25 to 1 uM incubated for 24 hrs by Western blotting method; type: functional, cell-based; in short: as §1
HCT-8 [9] = experiment: Inhibition of BCRP protein expression in FU-resistant human HCT8 cells at 0.25 to 1 uM incubated for 24 hrs by Western blotting method; type: functional, cell-based; in short: as §1
HCT-8 [10] = experiment: Inhibition of P-gp protein expression in FU-resistant human HCT8 cells at 1 uM in presence of NO scavenger carboxy-PTIO incubated for 24 hrs by Western blotting method; type: functional, cell-based; in short: as §1
Mus musculus [11] = experiment: Toxicity in female ICR mouse assessed as body weight level at 2.38 x 10^3 umol/kg administered as single dose via oral gavage measured on day 14 post treatment (reference value: 19.5 +/- 0.85 g); type: organism-based; conditions: in vivo
Mus musculus [12] = experiment: Toxicity in nude BALB/c mouse xenografted with FU-resistant human HCT8 cells assessed as body weight level at 35.7 umol/kg administered as via oral gavage daily for 21 days (reference value: 21.1 +/- 1.5 g); type: organism-based, HCT-8; conditions: in vivo, 504 h
In short: (§2)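 Male BALB/c nude mice, 6-8 weeks old, inoculated s.c. in right flank with HCT-8/5-FU cells (2 × 10^6/mouse). Once tumors reached 180-200 mm3 (9-11 days post-implantation), mice were randomized and dosed by gavage daily for 21 consecutive days in cremophor-EL/DMSO/PBS (1:1:8) (vehicle alone 0.2 mL). Body weights recorded on day 1 and day 21. Organ size, color and weights were inspected for liver, kidney, lung and heart. n = 8 per group; mean ± SD.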

Mus musculus [13] = experiment: Toxicity in nude BALB/c mouse xenografted with FU-resistant human HCT8 cells assessed as abnormal size changes in liver at 17.8 to 35.7 umol/kg administered as via oral gavage daily for 21 days; type: organism-based, HCT-8; conditions: in vivo, 504 h
In short: (§3)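 Male BALB/c nude mice aged 6-8 weeks, implanted s.c. in the right flank with HCT-8/5-FU cells (2 × 10^6). Once tumors reached 180-200 mm3 (days 9-11), randomized to daily gavage for 21 days in cremophor-EL/DMSO/PBS (1:1:8), 0.2 mL. At the end, liver, kidney, lung and heart checked for size, colour and weight. n = 8 per group.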

Mus musculus [14] = experiment: Toxicity in nude BALB/c mouse xenografted with FU-resistant human HCT8 cells assessed as abnormal size changes in kidney at 17.8 to 35.7 umol/kg administered as via oral gavage daily for 21 days; type: organism-based, HCT-8; conditions: in vivo, 504 h; in short: as §3
Mus musculus [15] = experiment: Toxicity in nude BALB/c mouse xenografted with FU-resistant human HCT8 cells assessed as abnormal size changes in lung at 17.8 to 35.7 umol/kg administered as via oral gavage daily for 21 days; type: organism-based, HCT-8; conditions: in vivo, 504 h; in short: as §3
Mus musculus [16] = experiment: Toxicity in nude BALB/c mouse xenografted with FU-resistant human HCT8 cells assessed as abnormal size changes in heart at 17.8 to 35.7 umol/kg administered as via oral gavage daily for 21 days; type: organism-based, HCT-8; conditions: in vivo, 504 h; in short: as §3
Mus musculus [17] = experiment: Toxicity in nude BALB/c mouse xenografted with FU-resistant human HCT8 cells assessed as abnormal weight changes in kidney at 17.8 to 35.7 umol/kg administered as via oral gavage daily for 21 days; type: organism-based, HCT-8; conditions: in vivo, 504 h; in short: as §3
Mus musculus [18] = experiment: Toxicity in nude BALB/c mouse xenografted with FU-resistant human HCT8 cells assessed as abnormal weight changes in lung at 17.8 to 35.7 umol/kg administered as via oral gavage daily for 21 days; type: organism-based, HCT-8; conditions: in vivo, 504 h; in short: as §2
Mus musculus [19] = experiment: Toxicity in nude BALB/c mouse xenografted with FU-resistant human HCT8 cells assessed as abnormal weight changes in heart at 17.8 to 35.7 umol/kg administered as via oral gavage daily for 21 days; type: organism-based, HCT-8; conditions: in vivo, 504 h; in short: as §3
Mus musculus [20] = experiment: Toxicity in nude BALB/c mouse xenografted with FU-resistant human HCT8 cells assessed as abnormal size changes in lung at 59.4 umol/kg administered as via oral gavage daily for 21 days; type: organism-based, HCT-8; conditions: in vivo, 504 h; in short: as §3
Mus musculus [21] = experiment: Toxicity in nude BALB/c mouse xenografted with FU-resistant human HCT8 cells assessed as abnormal size changes in heart at 59.4 umol/kg administered as via oral gavage daily for 21 days; type: organism-based, HCT-8; conditions: in vivo, 504 h; in short: as §3
Mus musculus [22] = experiment: Toxicity in nude BALB/c mouse xenografted with FU-resistant human HCT8 cells assessed as abnormal weight changes in kidney at 59.4 umol/kg administered as via oral gavage daily for 21 days; type: organism-based, HCT-8; conditions: in vivo, 504 h; in short: as §3
Mus musculus [23] = experiment: Toxicity in nude BALB/c mouse xenografted with FU-resistant human HCT8 cells assessed as abnormal weight changes in lung at 59.4 umol/kg administered as via oral gavage daily for 21 days; type: organism-based, HCT-8; conditions: in vivo, 504 h; in short: as §2
HCT-8 [24] = experiment: Inhibition of HIF-1alpha protein expression in FU-resistant human HCT8 cells at 1 uM incubated for 24 hrs by Western blotting method; type: functional, cell-based; in short: as §1
[25] = target: RAC-alpha serine/threonine-protein kinase (Homo sapiens) (UniProt P31749); experiment: Inhibition of AKT protein phosphorylation in FU-resistant human HCT8 cells at 1 uM incubated for 24 hrs by Western blotting method; type: cell-based; conditions: HCT-8; in short: as §1
HCT-8 [26] = experiment: Inhibition of P-gp protein expression in FU-resistant human HCT8 cells at 1 uM incubated for 24 hrs by Western blotting method; type: functional, cell-based; in short: as §1
HCT-8 [27] = experiment: Inhibition of MRP1 protein expression in FU-resistant human HCT8 cells at 1 uM incubated for 24 hrs by Western blotting method; type: functional, cell-based; in short: as §1
HCT-8 [28] = experiment: Inhibition of BCRP protein expression in FU-resistant human HCT8 cells at 1 uM incubated for 24 hrs by Western blotting method; type: functional, cell-based; in short: as §1

Which Activity (HCT-8 [1]) does the source give for `CC1(C)CC[C@]2(C(=O)NCC(=O)OCC#CCOc3no[n+]([O-])c3S(=O)(=O)c3ccccc3)CC[C@]3(C)[C@H](C(=O)C=C4[C@@]5(C)C=C(C#N)C(=O)C(C)(C)[C@@H]5CC[C@]43C)[C@@H]2C1` here?
The Activity was “inactive”.

What about the Activity (HCT-8 [2]) of the same molecule?
The Activity was “Dose-dependent effect”.

What about the inhibition (HCT-8 [3]) of the same molecule?
The inhibition was “Dose-dependent effect”.

And the inhibition (HCT-8 [4])?
Its inhibition is “Dose-dependent effect”.

And the inhibition [5]?
The inhibition was “Dose-dependent effect”.

What about the inhibition [6] of the same molecule?
Its inhibition is “Dose-dependent effect”.

What about the inhibition (HCT-8 [7]) of the same molecule?
Its inhibition is “Dose-dependent effect”.

What about the inhibition (HCT-8 [8]) of the same molecule?
The inhibition was “Dose-dependent effect”.

What about the inhibition (HCT-8 [9]) of the same molecule?
The inhibition was “Dose-dependent effect”.

What about the inhibition (HCT-8 [10]) of the same molecule?
The inhibition was “inactive”.

And the Activity (Mus musculus [11])?
The Activity was 30 g.

And the Activity (Mus musculus [12])?
Its Activity is 16.7 g.

What about the Activity (Mus musculus [13]) of the same molecule?
Its Activity is “Non-toxic”.

What about the Activity (Mus musculus [14]) of the same molecule?
The Activity was “Non-toxic”.

What about the Activity (Mus musculus [15]) of the same molecule?
Its Activity is “Non-toxic”.

What about the Activity (Mus musculus [16]) of the same molecule?
The Activity was “Non-toxic”.

And the Activity (Mus musculus [17])?
The Activity was “Non-toxic”.

What about the Activity (Mus musculus [18]) of the same molecule?
The Activity was “Non-toxic”.

What about the Activity (Mus musculus [19]) of the same molecule?
Its Activity is “Non-toxic”.

Which Activity (Mus musculus [20]) does the source give for `COC(=O)[C@]12CCC(C)(C)C[C@H]1[C@H]1C(=O)C=C3[C@@]4(C)C=C(C#N)C(=O)C(C)(C)[C@@H]4CC[C@@]3(C)[C@]1(C)CC2` [BARDOXOLONE METHYL] here?
The Activity was “Non-toxic”.

What about the Activity (Mus musculus [21]) of the same molecule?
The Activity was “Non-toxic”.

And the Activity (Mus musculus [22])?
Its Activity is “Non-toxic”.

What about the Activity (Mus musculus [23]) of the same molecule?
Its Activity is “Non-toxic”.

What about the inhibition (HCT-8 [24]) of the same molecule?
The inhibition was “Active”.

And the inhibition [25]?
The inhibition was “Active”.

And the inhibition (HCT-8 [26])?
Its inhibition is “inactive”.

What about the inhibition (HCT-8 [27]) of the same molecule?
Its inhibition is “inactive”.

What about the inhibition (HCT-8 [28]) of the same molecule?
The inhibition was “inactive”.
